# From PubChem
# XBP1 UPR activ = activators of adaptive XBP1 UPR arm, primary screen, cell-based, CHO-XBP1 luciferase reporter, luminescence, uHTS. IRE1-XBP1 UPR activation; percent of tunicamycin response, DMSO as zero. hit rate 0.33% among 330,000. AID 463104, 2010. activation, % at 20 µM;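 active = versus positive control, 20 µM dose yields 30% or more activation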;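 note: 100% = tunicamycin at 10 µg/mL and 0% = DMSO only wells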
#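 Assay system: CHO-XBP1 luciferase reporter cells; Schedule: 6 h treatment, 37 °C; Detection: glow luminescence from Steady-Glo reagent; Benchmarks: high control tunicamycin 10 µg/mL final, low control DMSO vehicle only.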
# Mdm2-MdmX inh = inhibitors of human Mdm2-MdmX association, primary screen, cell-based, luminescence, split luciferase, SaOS-2, uHTS; SaOS-2 split-luciferase Mdm2/MdmX complementation; inhibition, % at 8 µM; hit rate 3% among 330,000; AID 485346, 2010;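 active = inhibition of at least 50% at 8 µM in the primary screen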
# UBC13 inh = UBC13 polyubiquitin chain formation inhibitors, primary screen, biochemical, TR-FRET, uHTS | Ubiquitin-conjugating enzyme E2 N (Homo sapiens), P61088 | inhibition, % at 20 µM | hit rate 0.47% among 330,000 | AID 485273, 2010; in the data active = inhibition above about 45%, passing the limit was not always enough
# Apaf-1 inh = inhibitors of human Apaf-1 apoptosome, primary screen, biochemical, DEVD-Rh110 fluorescence, uHTS | reconstituted apoptosome caspase-3 activity | inhibition, % at 20 µM | hit rate 0.71% among 330,000 | AID 489030, 2010; active = inhibition of at least 40% at 20 µM;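 note: plate controls were DMSO wells for no effect and DEVD-CHO caspase inhibitor wells for full effect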
#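 Material: reconstituted apoptosome with Apaf-1, cytochrome c, caspase-9, procaspase-3, dATP / Buffer or medium: pH 7.5 Hepes buffer with CHAPS, BSA, DTT / Also added: cytochrome c with DEVD-Rh110 / Schedule: compound with Apaf-1, dATP, procaspase-3 30 min, then 50 min reaction, room temperature / Technique: rhodamine 110 fluorescence at Ex 480/Em 540 nm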
# CHOP UPR activ = activators of apoptotic CHOP UPR arm, primary screen, cell-based, CHO-CHOP luciferase reporter, luminescence, uHTS; UPR activation; percent of tunicamycin response over DMSO baseline; activation, % at 10 µM; hit rate 0.34% among 330,000;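 active = at 10 µM dose, activation of 40% or more, normalized to positive control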;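 note: 100% = tunicamycin at 10 µg/mL and 0% = DMSO alone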
#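 System: CHO CHOP reporter cells. Amount: 500 cells per well. Buffer or medium: F12 medium, 10% FBS. Compound dosing: one dose, 10 µM in 0.5% DMSO. Incubation: 6 h compound exposure at 37 °C after overnight seeding. Technique: Steady-Glo luciferase luminescence. Benchmarks: tunicamycin and DMSO controls.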
# Mdm2 MdmX conf = Mdm2-MdmX complex disruptors, retested hits, confirmation, luminescence, single concentration; shares compounds with Mdm2-MdmX inh; inhibition, % at 8 µM; hit rate 55% among 10,000; Mdm2-MdmX binding, luminescent assay; in the data active = inhibition above about 40%
# Full FLuc ctr = full-length luciferase signal inhibition, confirmation, counter-screen for Mdm2/MdmX interaction inhibitor project, cell-based, single concentration, SaOS-2. shares compounds with Mdm2-MdmX inh. SaOS-2 full-length luciferase counterscreen, luminescence. inhibition, % at 8 µM. hit rate 77% among 6,200;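 active = mean inhibition at 8 µM reaching about 37%, which flags the compound as non-specific, limit read from the data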;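 note: p53-null SaOS-2 cells with luciferase driven by a doxycycline-inducible promoter; compound on cells about two nights before reading with doxycycline added after day one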
# * = called active by the depositor; · = no result shown. In the library only some 4.1% were active in any assay of this set; here they are far more common.
SMILES,XBP1 UPR activ,Mdm2-MdmX inh,UBC13 inh,Apaf-1 inh,CHOP UPR activ,Mdm2 MdmX conf,Full FLuc ctr
COc1ccccc1C(=O)Nc1nc2ccccc2s1,-13,93*,13,-6,-12,90*,32
COCCn1c(C)c(C)c2c(NCCc3ccccc3)ncnc21,-9,46,4,4,-3,·,·
CN(Cc1ccccc1)C(=O)c1ccc(NC(=O)C2CCN(C(=O)OC(C)(C)C)CC2)cc1,-4,76*,6,18,2,59*,32
COc1ccc(CNS(=O)(=O)c2cc(CN3C(=O)c4cccnc4C3=O)ccc2OC)cc1,-3,-21,1,1,1,·,·
COc1ccccc1N1CCN(C2CCN(S(=O)(=O)c3ccc(NC(C)=O)cc3)CC2)CC1,-1,-15,-6,0,-1,·,·
O=C(/C=C/c1ccccc1)Nc1ccc(C(=O)N2CCCCC2)cc1,-1,-5,2,-13,3,·,·
COc1ccc(C(=O)CN2C(=O)c3ccccc3S2(=O)=O)cc1,-8,94*,-3,0,-7,95*,26
Cc1c(NC(=O)COc2c(F)c(F)c(F)c(F)c2F)c(=O)n(-c2ccccc2)n1C,2,8,4,1,1,·,·
CCCn1c(=O)c(C(=O)NCC2CCCO2)c(O)c2ccccc21 (configuration not stated),4,67*,17,9,2,11,·
COc1ccc2ncn(-c3ccccc3)c2c1,1,63*,12,-1,-1,50*,42*
O=C(NCC1COc2ccccc2O1)C1CCN(S(=O)(=O)c2ccc(Cl)cc2)CC1 (configuration not stated),-3,1,5,7,-1,·,·
CCOC(=O)c1c(C)[nH]c(/C(C)=N/O)c1C,-1,1,4,-5,-1,·,·
CC(C)CC(c1nnnn1Cc1ccc2c(c1)OCO2)N1CCC(C(N)=O)CC1 (configuration not stated),-2,-8,-3,-3,1,·,·
CCOc1ccc(/C=N/NC(=O)CSc2n[nH]c(=O)[nH]c2=O)cc1OC,1,9,0,-12,3,·,·
CCn1c(=O)c2cc(C(=O)NCCCOC)sc2c2ccccc21,8,64*,22,6,0,49*,103*
O=C(N/N=C/c1ccco1)c1cc(-c2cccc(Br)c2)nc2ccccc12,-1,22,-6,-33,7,·,·
Cc1ccc(Oc2nnc(-c3ccc(C)cc3)c3ccccc23)cc1,0,-5,4,8,11,·,·
CCN1CCN(c2ncnc3c2c(-c2ccccc2)cn3-c2ccc(F)cc2)CC1,-1,36,4,10,0,·,·
CCOc1cc(NC(=O)c2ccccn2)c(OCC)cc1NC(=O)c1ccc(Cl)cc1,0,56*,-10,7,2,18,·
O=C(O)c1c2c(nc3ccccc13)/C(=C/c1ccc(OC(F)F)cc1)CCC2,0,-9,-7,9,-1,·,·
COc1ccccc1-c1cc(C(F)(F)F)nc(S(=O)(=O)CCCC(=O)NC(C)C)n1,-7,100*,12,1,21,97*,31
CCN1C(=O)[C@H]2[C@@H](c3ccc(-c4ccc(Cl)c(Cl)c4)c(OC)c3)N[C@@](C)(C(=O)OC)[C@H]2C1=O,-2,57*,9,25,0,45*,71*
Cc1cc(N)ccc1-n1nc2ccccc2n1,-2,17,14,-6,0,·,·
COc1ccc(S(=O)(=O)N2CCOc3ccccc32)cc1,0,61*,7,6,-2,63*,54*
COc1ccc(/C=C/C(=O)Nc2ccc3nc4n(c(=O)c3c2)CCCC4)cc1OC,-1,60*,9,-8,2,14,·
SMILES,XBP1 UPR activ,Mdm2-MdmX inh,UBC13 inh,Apaf-1 inh,CHOP UPR activ,Mdm2 MdmX conf,Full FLuc ctr
CCSc1nc(-c2ccccc2)nc(C(Cl)Cl)n1,25,98*,-4,14,27,100*,4
O=C(Nc1cccc([N+](=O)[O-])c1)c1ccc2ccccc2c1O,-1,77*,-8,17,6,12,·
Cc1ccc(-c2nn(CC(=O)NN3CCOCC3)c(=O)c3ccccc23)cc1,-3,12,-14,-2,1,·,·
Cc1ccc(NC(=O)Nc2cc(C(F)(F)F)c[nH]c2=O)cc1,2,58*,6,10,1,45*,72*
O=C(c1ccc(Br)o1)N1CCN(c2ccc3nnc(-c4ccccc4)n3n2)CC1,0,58*,27,38,-2,-4,·
Cc1ccc(/C(N)=N/OC(=O)c2ccc3ccccc3c2)cc1,-1,94*,-10,23,2,38,117*
C[C@@H]1CC[C@]2(C(=O)O)CC[C@]3(C)C(=CCC4[C@@]5(C)CC[C@H](O)[C@@](C)(C(=O)O)C5CC[C@]43C)C2[C@]1(C)O (some centres not stated),-3,-4,-1,-2,2,·,·
CCSc1nc(N)c(C#N)c(-c2ccccc2Cl)c1C#N,0,50*,41,14,-1,38,66*
CCN(C(=O)C1CCCN1S(=O)(=O)c1ccc2c(c1)n(C)c(=O)c(=O)n2C)c1ccccc1 (configuration not stated),-5,-10,6,-12,0,·,·
CC(=O)c1c(C)[nH]c(C(=O)Nc2cccc(S(=O)(=O)N3CCCC3)c2)c1C,1,70*,10,3,2,20,·
COC(=O)c1cc(=O)n(CCc2ccccc2)c(=Nc2ccc(F)cc2)s1,5,28,4,24,6,·,·
CCSc1nsc(NC(=O)Nc2cccc(F)c2)n1,3,94*,8,-3,9,88*,26
CCN(C(=O)CSc1ncccn1)c1cccc2ccccc12,-2,-2,3,6,0,·,·
CCOc1ccc2c(c1)C(C)=CC(C)(C)N2S(=O)(=O)c1ccc(NC(C)=O)cc1,22,62*,0,6,5,58*,113*
